In one test the target is T1, Aurora kinase A (Homo sapiens, UniProt O14965).
T1 sequence (O14965 whole entry): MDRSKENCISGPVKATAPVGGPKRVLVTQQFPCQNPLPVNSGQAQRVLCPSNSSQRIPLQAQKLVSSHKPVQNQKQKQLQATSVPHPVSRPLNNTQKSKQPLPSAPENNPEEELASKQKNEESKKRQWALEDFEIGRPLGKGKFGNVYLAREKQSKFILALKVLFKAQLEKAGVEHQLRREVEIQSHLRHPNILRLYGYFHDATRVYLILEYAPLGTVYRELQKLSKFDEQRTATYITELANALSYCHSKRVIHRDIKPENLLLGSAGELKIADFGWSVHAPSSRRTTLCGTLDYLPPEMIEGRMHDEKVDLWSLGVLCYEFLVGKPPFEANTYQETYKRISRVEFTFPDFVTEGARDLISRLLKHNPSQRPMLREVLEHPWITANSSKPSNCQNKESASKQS
The experiment in a line: Inhibition of human partial length Aurora A (E122 to K401 residues) expressed in mammalian expression system using poly [Glu, Try] 4:1 as substrate in presence of [gamma-33P]ATP. A digest of the protocol:
(§1)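 Radiometric assay on recombinant kinase: ³³P incorporation into the kinase substrate was measured and activity was expressed relative to a DMSO control.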

The target in test [1] is T2, Tyrosine-protein kinase receptor UFO (Homo sapiens, UniProt P30530).
T2 sequence (P30530 whole entry): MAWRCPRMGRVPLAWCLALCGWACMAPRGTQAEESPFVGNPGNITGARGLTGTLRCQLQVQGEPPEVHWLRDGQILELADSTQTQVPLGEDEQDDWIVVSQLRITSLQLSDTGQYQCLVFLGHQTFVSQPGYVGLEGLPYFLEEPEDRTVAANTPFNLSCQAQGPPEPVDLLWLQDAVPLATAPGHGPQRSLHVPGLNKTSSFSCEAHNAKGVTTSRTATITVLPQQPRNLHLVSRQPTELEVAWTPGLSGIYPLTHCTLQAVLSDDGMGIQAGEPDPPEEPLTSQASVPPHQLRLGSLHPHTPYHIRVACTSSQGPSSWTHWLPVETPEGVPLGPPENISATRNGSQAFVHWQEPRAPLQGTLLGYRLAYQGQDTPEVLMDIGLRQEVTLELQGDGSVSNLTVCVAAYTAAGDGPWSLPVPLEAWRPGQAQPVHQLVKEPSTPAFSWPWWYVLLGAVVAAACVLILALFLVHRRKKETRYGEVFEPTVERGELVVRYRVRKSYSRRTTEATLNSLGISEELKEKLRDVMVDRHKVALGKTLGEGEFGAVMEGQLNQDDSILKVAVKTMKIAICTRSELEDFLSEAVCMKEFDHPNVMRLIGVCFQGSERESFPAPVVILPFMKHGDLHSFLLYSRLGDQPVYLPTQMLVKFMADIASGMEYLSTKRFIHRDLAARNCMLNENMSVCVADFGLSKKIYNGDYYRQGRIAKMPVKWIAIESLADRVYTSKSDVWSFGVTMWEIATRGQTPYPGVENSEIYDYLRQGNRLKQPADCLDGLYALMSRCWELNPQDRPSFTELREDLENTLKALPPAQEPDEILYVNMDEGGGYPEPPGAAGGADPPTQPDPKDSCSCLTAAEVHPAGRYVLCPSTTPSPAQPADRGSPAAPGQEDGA
The experiment in a line: Inhibition of wild-type human partial length AXL (R497 to Y821 residues) expressed in bacterial expression system using poly [Glu, Try] 4:1 as substrate in presence of [gamma-33P]ATP.

In test [2] the target is T3, Tyrosine-protein kinase Mer (Homo sapiens, UniProt Q12866).
T3 sequence (Q12866 whole entry): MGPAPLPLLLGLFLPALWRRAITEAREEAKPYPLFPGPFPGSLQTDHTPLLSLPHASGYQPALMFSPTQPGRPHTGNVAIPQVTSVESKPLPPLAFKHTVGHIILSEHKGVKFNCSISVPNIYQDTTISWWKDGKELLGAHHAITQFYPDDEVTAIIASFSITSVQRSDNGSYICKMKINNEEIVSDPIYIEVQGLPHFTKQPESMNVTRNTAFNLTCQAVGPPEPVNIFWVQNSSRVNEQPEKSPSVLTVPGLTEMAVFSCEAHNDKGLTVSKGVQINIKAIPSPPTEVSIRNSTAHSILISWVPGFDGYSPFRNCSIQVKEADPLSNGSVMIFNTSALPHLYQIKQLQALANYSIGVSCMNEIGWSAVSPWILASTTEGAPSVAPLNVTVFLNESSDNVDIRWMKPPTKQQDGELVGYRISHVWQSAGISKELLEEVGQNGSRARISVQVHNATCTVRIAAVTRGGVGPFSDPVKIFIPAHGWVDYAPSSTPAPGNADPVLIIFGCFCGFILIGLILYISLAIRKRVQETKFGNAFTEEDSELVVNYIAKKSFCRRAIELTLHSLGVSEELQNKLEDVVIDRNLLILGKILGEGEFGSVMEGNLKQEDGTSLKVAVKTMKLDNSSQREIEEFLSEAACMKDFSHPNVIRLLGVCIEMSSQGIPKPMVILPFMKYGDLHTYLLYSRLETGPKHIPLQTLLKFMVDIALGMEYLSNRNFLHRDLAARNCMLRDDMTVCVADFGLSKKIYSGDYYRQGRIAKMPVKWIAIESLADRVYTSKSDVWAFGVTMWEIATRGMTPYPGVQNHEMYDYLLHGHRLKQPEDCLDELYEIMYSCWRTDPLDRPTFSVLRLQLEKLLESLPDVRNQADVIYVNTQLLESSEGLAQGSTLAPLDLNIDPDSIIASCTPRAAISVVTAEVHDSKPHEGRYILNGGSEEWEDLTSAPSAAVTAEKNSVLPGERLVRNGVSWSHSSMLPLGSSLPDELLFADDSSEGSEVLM
Briefly: Inhibition of wild-type human partial length MER (R557 to L884 residues) expressed in bacterial expression system using poly [Glu, Try] 4:1 as substrate in presence of [gamma-33P]ATP.

For test [3], the target named is Proto-oncogene tyrosine-protein kinase Src (Homo sapiens, UniProt P12931). Briefly: Inhibition of wild-type human partial length SRC (L240 to L536 residues) expressed in bacterial expression system using poly [Glu, Try] 4:1 as substrate in presence of [gamma-33P]ATP.
For test [4], the target named is Vascular endothelial growth factor receptor 2 (Homo sapiens, UniProt P35968). The experiment in a line: Inhibition of wild-type human partial length VEGFR2 (R787 to P1253 residues) expressed in mammalian expression system using poly [Glu, Try] 4:1 as substrate in presence of [gamma-33P]ATP.
In test [5] the target is ALK tyrosine kinase receptor (Homo sapiens, UniProt Q9UM73). Briefly: Inhibition of wild-type human partial length ALK (I1088 to E1409 residues) expressed in mammalian expression system using poly [Glu, Try] 4:1 as substrate in presence of [gamma-33P]ATP. A digest of the protocol:
as §1

The species entered for another test is Mus musculus. The experiment in a line: (§2) Antiproliferative activity against mouse AXL-positive Breast cancer cells after 5 days by PrestoBlue assay. Type of test: functional. A digest of the protocol: (§3)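 Cell proliferation: AXL+ cells were exposed to 8-point half-log dilutions (0.03–100 μM). Viability was read with PrestoBlue reagent on day 5.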
Test [6] can be described thus: as §2. It is filed as functional. To be noted: 120 h. A digest of the protocol: as §3

pEC50, pIC50: −log10 of the molar value. The source made the active and inactive calls. No cut-off for these calls is given here. Where only a bound is given, the exact number is not on record here.

As a reminder, the pIC50 is −log10 of the IC50, conventionally taken in molar units. For orientation: pEC50 means the EC50 on a negative log10 scale, so that one unit is a factor of ten. A low value points to a large EC50.

Proto-oncogene tyrosine-protein kinase Src, sequence (P12931 2-536 limits assumed): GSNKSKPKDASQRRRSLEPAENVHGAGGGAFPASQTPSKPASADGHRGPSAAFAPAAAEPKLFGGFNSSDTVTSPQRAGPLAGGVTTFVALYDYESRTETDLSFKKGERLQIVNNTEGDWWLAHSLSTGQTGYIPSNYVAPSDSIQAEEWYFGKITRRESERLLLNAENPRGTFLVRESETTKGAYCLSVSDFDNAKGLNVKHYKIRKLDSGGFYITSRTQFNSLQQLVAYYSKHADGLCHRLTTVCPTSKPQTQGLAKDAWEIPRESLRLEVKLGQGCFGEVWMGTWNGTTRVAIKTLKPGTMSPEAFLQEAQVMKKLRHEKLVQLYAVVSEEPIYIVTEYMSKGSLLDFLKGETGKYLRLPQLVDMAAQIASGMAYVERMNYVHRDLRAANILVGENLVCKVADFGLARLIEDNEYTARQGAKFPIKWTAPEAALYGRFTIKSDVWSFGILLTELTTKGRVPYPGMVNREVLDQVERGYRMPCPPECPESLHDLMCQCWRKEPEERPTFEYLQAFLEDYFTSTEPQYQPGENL
Vascular endothelial growth factor receptor 2, sequence (P35968 whole entry, the tested form may be a part): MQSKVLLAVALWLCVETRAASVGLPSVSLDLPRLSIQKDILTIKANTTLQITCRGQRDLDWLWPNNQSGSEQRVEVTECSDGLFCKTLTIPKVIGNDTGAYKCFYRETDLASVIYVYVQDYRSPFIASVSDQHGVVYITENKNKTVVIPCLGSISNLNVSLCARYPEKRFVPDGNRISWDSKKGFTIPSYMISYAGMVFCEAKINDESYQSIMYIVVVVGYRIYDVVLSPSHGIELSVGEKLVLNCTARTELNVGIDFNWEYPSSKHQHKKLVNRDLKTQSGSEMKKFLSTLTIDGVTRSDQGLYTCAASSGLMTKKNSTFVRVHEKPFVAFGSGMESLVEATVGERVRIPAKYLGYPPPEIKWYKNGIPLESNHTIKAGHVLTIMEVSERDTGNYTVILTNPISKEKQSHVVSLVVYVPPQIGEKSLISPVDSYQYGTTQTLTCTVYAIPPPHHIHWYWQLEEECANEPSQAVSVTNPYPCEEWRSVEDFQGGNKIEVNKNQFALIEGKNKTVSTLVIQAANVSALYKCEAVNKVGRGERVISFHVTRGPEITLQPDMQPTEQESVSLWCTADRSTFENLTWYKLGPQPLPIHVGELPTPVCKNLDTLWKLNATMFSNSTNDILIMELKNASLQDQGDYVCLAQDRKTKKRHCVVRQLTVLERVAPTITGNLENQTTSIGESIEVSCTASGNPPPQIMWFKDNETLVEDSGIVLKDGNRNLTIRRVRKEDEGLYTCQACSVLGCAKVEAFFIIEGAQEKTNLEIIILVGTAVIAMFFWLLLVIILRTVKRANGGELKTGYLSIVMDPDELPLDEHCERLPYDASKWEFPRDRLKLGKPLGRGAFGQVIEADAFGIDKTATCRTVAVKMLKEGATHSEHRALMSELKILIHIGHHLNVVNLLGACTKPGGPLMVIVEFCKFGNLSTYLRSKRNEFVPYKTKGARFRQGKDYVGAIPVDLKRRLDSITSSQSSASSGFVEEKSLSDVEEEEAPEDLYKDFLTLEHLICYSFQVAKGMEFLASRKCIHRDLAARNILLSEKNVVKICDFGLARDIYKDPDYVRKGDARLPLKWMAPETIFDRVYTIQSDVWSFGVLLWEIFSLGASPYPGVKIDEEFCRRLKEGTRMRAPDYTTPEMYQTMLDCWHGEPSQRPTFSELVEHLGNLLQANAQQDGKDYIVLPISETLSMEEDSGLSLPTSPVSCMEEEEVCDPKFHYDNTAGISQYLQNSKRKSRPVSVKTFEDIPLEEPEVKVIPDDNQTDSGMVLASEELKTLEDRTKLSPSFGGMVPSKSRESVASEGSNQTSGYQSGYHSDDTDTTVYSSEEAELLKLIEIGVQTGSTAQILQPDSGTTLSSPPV
ALK tyrosine kinase receptor, sequence (Q9UM73 whole entry, the tested form may be a part): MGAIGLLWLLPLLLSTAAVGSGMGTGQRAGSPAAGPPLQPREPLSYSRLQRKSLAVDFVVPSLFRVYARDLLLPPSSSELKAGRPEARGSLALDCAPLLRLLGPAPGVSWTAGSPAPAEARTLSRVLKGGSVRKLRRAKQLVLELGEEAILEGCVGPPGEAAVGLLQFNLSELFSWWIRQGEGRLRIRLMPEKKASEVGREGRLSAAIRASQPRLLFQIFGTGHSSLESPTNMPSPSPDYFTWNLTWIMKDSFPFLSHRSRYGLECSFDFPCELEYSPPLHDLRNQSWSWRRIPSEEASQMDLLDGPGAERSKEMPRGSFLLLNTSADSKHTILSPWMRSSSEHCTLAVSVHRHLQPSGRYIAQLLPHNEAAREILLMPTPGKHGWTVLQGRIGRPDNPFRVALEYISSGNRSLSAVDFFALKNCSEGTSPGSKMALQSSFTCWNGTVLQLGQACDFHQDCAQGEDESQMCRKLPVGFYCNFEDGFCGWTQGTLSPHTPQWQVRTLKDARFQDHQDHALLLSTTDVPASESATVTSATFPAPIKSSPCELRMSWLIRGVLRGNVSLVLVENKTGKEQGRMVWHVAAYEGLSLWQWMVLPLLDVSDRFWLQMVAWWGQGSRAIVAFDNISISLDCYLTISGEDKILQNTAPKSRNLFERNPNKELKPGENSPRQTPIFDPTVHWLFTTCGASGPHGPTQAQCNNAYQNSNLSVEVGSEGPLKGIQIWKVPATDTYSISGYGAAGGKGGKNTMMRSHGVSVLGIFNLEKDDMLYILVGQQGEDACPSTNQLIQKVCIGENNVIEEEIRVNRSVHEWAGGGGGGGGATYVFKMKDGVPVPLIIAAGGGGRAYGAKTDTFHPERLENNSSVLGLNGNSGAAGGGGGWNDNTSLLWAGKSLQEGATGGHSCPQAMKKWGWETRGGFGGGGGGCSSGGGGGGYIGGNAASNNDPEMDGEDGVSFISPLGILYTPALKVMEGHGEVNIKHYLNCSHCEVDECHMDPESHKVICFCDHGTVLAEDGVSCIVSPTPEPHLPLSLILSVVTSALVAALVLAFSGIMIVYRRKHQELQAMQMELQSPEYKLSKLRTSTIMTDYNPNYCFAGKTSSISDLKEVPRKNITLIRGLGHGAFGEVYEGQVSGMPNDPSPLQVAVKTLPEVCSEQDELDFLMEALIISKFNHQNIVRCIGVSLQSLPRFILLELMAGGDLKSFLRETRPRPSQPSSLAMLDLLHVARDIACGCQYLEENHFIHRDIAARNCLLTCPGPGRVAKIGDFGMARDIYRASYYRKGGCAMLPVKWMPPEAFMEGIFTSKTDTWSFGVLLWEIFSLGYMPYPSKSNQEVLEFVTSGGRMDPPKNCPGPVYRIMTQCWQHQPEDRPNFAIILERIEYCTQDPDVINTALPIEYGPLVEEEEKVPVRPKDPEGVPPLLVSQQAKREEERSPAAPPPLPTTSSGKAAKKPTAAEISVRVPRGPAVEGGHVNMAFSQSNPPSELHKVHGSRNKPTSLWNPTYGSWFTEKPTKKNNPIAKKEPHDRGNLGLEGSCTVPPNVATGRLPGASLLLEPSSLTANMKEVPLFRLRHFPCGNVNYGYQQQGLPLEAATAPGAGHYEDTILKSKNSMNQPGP

Turning to `CNc1ncc2c(-c3ccc(N4CCN(C)CC4)nc3)nn(CC3CCCC3)c2n1`, the pIC50 was 7.52 at Aurora kinase A; 7.15 in test [1]; 6.32 in test [2]; 6.10 in test [3]; 6.40 in test [4]; 6.72 in test [5].

Take `CNc1ncc2c(-c3ccc(N4CCNCC4)cc3)nn(Cc3cn(Cc4ccccc4)nn3)c2n1`: the result in the test listed under Mus musculus was inactive. Besides, the pIC50 (on Aurora kinase A; in test [1]; in test [2]; in test [3]; in test [4]) was less than 5.00 throughout.

For `CNc1ncc2c(-c3ccc(N4CCNCC4)nc3)nn(Cc3cn(-c4ccsc4C(=O)OC)nn3)c2n1`, the outcome in the test filed under Mus musculus was Active. The pIC50 at Aurora kinase A was 6.10; in test [1], 6.11; in test [2], 5.05; in test [3], less than 5.00; in test [4], less than 5.00.

Regarding `CCN1CCN(c2ccc(-c3nn(CC4CCCC4)c4nc(NC)ncc34)cn2)CC1`, the pIC50 is 6.55 on Aurora kinase A; 6.59 in test [1]; 5.60 in test [2]; 5.44 in test [3]; 5.72 in test [4].

On to `CNc1ncc2c(-c3ccc(OC)cc3)nn(CC3OCCO3)c2n1`, for which the pEC50 in test [6] is not below 5.00. For the same molecule, the pIC50 on Aurora kinase A was 6.25; in test [1] it was 5.89; in test [2], 5.06; in test [3] it was 5.14; in test [4], 5.12.

As to `CNc1ncc2c(-c3ccc(N4CCNCC4)nc3)nn(CC3OCCO3)c2n1`, the pEC50 in test [6] is not below 5.00. Moreover, the pIC50 on Aurora kinase A is 6.18; in test [1], 6.28; in test [2] it was 5.21; in test [3], 6.05; in test [4] it was 5.35.

Take `CNc1ncc2c(-c3ccc(N4CCNCC4)nc3)nn(CC3CCCC3)c2n1`: the pEC50 in test [6] was 6.08. Moreover, the pIC50 was 6.80 at Aurora kinase A; 6.92 in test [1]; 6.19 in test [2]; 5.96 in test [3]; 6.16 in test [4].

Consider `CNc1ncc2c(-c3ccc(N4CCN(C)CC4)nc3)nn(Cc3cn(Cc4ccccc4)nn3)c2n1`, for which the outcome in the test listed under Mus musculus was inactive. Further, the pIC50 on Aurora kinase A was 6.14; in test [1] it was 6.42; in test [2] it was 5.70; in test [3] it was 5.08; in test [4] it was 5.12.

In the case of `CNc1ncc2c(-c3ccc(N4CCN(C(=O)C(C)(C)C)CC4)nc3)nn(CC3CCCC3)c2n1`, the pIC50 at Aurora kinase A was 6.21; in test [1], 5.14; in test [2] it was less than 5.00; in test [3], less than 5.00; in test [4], less than 5.00.

As to `CCN1CCN(c2ccc(-c3nn(Cc4cn(Cc5ccccc5)nn4)c4nc(NC)ncc34)cn2)CC1`, in the test listed under Mus musculus, the outcome was inactive. Moreover, the pIC50 on Aurora kinase A is less than 5.00; in test [1], less than 5.00; in test [2], less than 5.00; in test [3], less than 5.00; in test [4], 5.11.

In the case of `CNc1ncc2c(-c3ccc(N4CCN(C(=O)C(C)(C)C)CC4)nc3)nn(Cc3cn(Cc4ccccc4)nn3)c2n1`, in the test filed under Mus musculus, the outcome was inactive. The pIC50 is 6.08 at Aurora kinase A; 6.12 in test [1]; 5.27 in test [2]; less than 5.00 in test [3]; less than 5.00 in test [4].

Turning to `Nc1nc(Nc2ccc3c(c2)CC[C@@H](N2CCCC2)CC3)nn1-c1cc2c(nn1)-c1ccccc1CCC2` [BEMCENTINIB], the results for the pIC50 (at Aurora kinase A; in test [5]) were 7.59 and 6.28, respectively.

Values taken from ChEMBL document CHEMBL4184298, “Development of Potent Inhibitors of Receptor Tyrosine Kinases by Ligand-Based Drug Design and Target-Biased Phenotypic Screening” (J Med Chem, 2018).
